These results are taken from paper PMC7658953 (ACS Omega, 2020).

For data set [1], the system named is MSSA ATCC 29213. Kind of data set: Killing of stationary phase cells in PBS, colony count. The class given is cell-based, Staphylococcus aureus. The conditions noted are these: 2 h, 10^5 CFU/mL stationary phase cells. In short, it runs like this: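 Stationary-phase cells washed once and resuspended in 10 mM PBS (150 mM NaCl, pH 7.4). Adjusted to about 10^8 CFU/mL (OD600 0.5), then diluted 10-fold serially to 10^5 CFU/mL. Exposed to test compound for 2 h at 37 °C, 180 rpm; aliquots diluted, plated and counted after overnight incubation at 37 °C. Bactericidal defined as >3 log reduction versus untreated control.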

For data set [2], the system named is MSSA ATCC 29213. As to the kind of experiment: MIC, broth microdilution. The class given is cell-based, Staphylococcus aureus. In short, it runs like this:
(§1)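 Broth microdilution: mid-log cells washed, suspended in cation-adjusted MHB or TSB (0.25% glucose, 0.5% NaCl), and adjusted to 10^8 CFU/mL (OD600 0.5). Added to 2-fold serial dilutions of test compound in 0.2% BSA/0.01% acetic acid, final about 2–5 × 10^5 CFU/mL in polypropylene wells. Incubated 16–18 h at 37 °C, 180 rpm; A600 read. MIC = lowest concentration fully inhibiting growth. Duplicates on at least two days.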

Data set [3] relates to MRSA ATCC 33591. As to the kind of experiment: MIC, broth microdilution. The format is cell-based, Staphylococcus aureus. Put shortly: as §1
Background: Dilution methods test growth across graded concentrations, often in twofold steps.

The test system of data set [4] is MSSA ATCC 29213 and MRSA ATCC 33591. As to the kind of experiment: Killing kinetics of stationary phase cells in TSB medium, both strains pooled. The class given is cell-based, Staphylococcus aureus. The conditions noted are these: 10 × MIC, 10^7 CFU/mL. In short, it runs like this:
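Adjusted to 10^7 CFU/mL (OD600 0.05) in the same medium and incubated at 37 °C with test compound at 30, 40 or 50 μM; vancomycin included as comparator. Aliquots taken at 15 and 30 min, 1, 2, 3 and 24 h, serially diluted and drop-plated; colonies counted after 16–18 h. Three independent runs.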

The test system of a further data set is S. aureus biofilm. Kind of data set: Inhibition of biofilm formation, both strains pooled. The class given is cell-based, Staphylococcus aureus. The conditions noted are these: identical conditions, 24 h, TSB, MSSA and MRSA. In short, it runs like this:
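Overnight S. aureus diluted to 10^5 CFU/mL in TSB (0.25% glucose, 0.5% NaCl). Biofilms grown 24 h at 37 °C in polystyrene wells with 20 μM test compound. Biomass by crystal violet after two PBS washes, read at 570 nm. Metabolic activity by resazurin: plate sonicated 5 min at 40 kHz, 30 min dark at room temperature, ex 550/em 590 nm. Viable cells by scraping into PBS, sonicating, plating and counting after 16–18 h at 37 °C.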

Data set [5] relates to MRSA ATCC 33591. Kind of data set: In vitro resistance development, serial passage study. The class given is cell-based, Staphylococcus aureus. The conditions noted are these: cation-adjusted MHB, ratio of MIC after passage to MIC before first passage.
The next data set relates to S. aureus cells. As to the kind of experiment: MIC of palmitic acid, preliminary studies. The format is cell-based. The conditions noted are these: Staphylococcus aureus.
Data set [6] concerns 3T3 murine fibroblast cells. As to the kind of experiment: Cytotoxicity, MTT assay. The format is cell-based. The conditions noted are these: 2% Triton X-100, positive control. Put shortly: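 3T3 murine fibroblasts seeded at 0.2 × 10^5 cells/well in DMEM with 10% FBS for 24 h to about 75% confluence. Exposed to 20 or 50 μM test compound in serum-free DMEM for 2 h at 37 °C, 5% CO2. Washed, then 0.1 mg/mL MTT for 2 h in the dark; formazan dissolved in DMSO and read at 570 nm. Survival % = OD570 sample/untreated × 100. Two independent runs in duplicate.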
Background: Tetrazolium dyes change colour on reduction, which living cells bring about.

Data set [7] concerns murine red blood cells (RBCs). Kind of data set: Hemolytic activity. The class given is cell-based. The conditions noted are these: 1 h. In short, it runs like this:
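Fresh murine RBCs washed twice in 35 mM PBS (150 mM NaCl, pH 7.4) and suspended at 4% (v/v). Mixed 1:1 with 2-fold serial dilutions of test compound in PBS and held 1 h at 37 °C. After centrifugation, supernatant diluted in PBS and hemoglobin read at 414 nm. Lysis % scaled between PBS and 0.1% Triton X-100 (100%). Duplicate wells, two days.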

Data set [8] concerns stationary phase S. aureus cells. Kind of data set: SEM and TEM of stationary phase cells. The conditions noted are these: 20 μg/mL, positive control. The class given is cell-based, Staphylococcus aureus.
Where [9] appears, read: Staphylococcus aureus, ATCC29213|MSSA.
The mark [10] stands for this setting: tryptic soy broth (0.25% glucose, 0.5% NaCl).
The mark [11] stands for this setting: Staphylococcus aureus, ATCC33591|MRSA.

In brackets after ≈: the same amount, converted by molar mass. Several values for one entry are separate records, joined by “and”; a condition that tells them apart may be missing. Equal entries are not always repeated.

Take Ac-K^11-P^12-V^13-NH2 [α-MSH(11-13)]: in the data set with MSSA ATCC 29213 [1] (150 μM), the “log reduction in viable cell count” value turned out to be 0.7 log.

Consider “Ac-H^6-F^7-R^8-W^9-G^10-K^11-P^12-V^13-NH2 [α-MSH(6-13)]”, for which the “log reduction in viable cell count” value with MSSA ATCC 29213 [1] (20 μM) and in the data set on MSSA ATCC 29213 [1] (50 μM) was around 2 log each time.

Take `CN[C@H](CC(C)C)C(=O)N[C@H]1C(=O)N[C@@H](CC(N)=O)C(=O)N[C@H]2C(=O)N[C@H]3C(=O)N[C@H](C(=O)N[C@H](C(=O)O)c4cc(O)cc(O)c4-c4cc3ccc4O)[C@H](O)c3ccc(c(Cl)c3)Oc3cc2cc(c3O[C@@H]2O[C@H](CO)[C@@H](O)[C@H](O)[C@H]2O[C@H]2C[C@](C)(N)[C@H](O)[C@H](C)O2)Oc2ccc(cc2Cl)[C@H]1O` [vancomycin]: the minimum inhibitory concentration (MIC) was 0.48 µM (≈ 0.696 µg/mL) with MSSA ATCC 29213 [2] (setting [9]), 0.48 µM (≈ 0.696 µg/mL) against MSSA ATCC 29213 [2] (setting [10]), 0.48 to 0.96 µM (≈ 0.696 to 1.39 µg/mL) in the data set on MRSA ATCC 33591 [3] (setting [11]) and 0.48−0.96 μM against MRSA ATCC 33591 [3] (setting [10]). For the same molecule, in data set [4] (24 h, range over MSSA and MRSA), the “log reduction in the cell count” value is recorded as 3.4–4.4 log. For the same molecule, in [4] (up to 3 h), the cell viability result is “did not affect the cell viability”. In the data set with S. aureus biofilm, the “log reduction in the viable cell count of the biofilm” value is recorded as at least 4.8 log. In addition, the “reduction of biofilm biomass (crystal violet)” value in the data set with S. aureus biofilm is on record as at least 98.32 ± 0.95%. Moreover, in the data set with S. aureus biofilm, the “reduction of metabolic activity in the biofilm (resazurin)” value is reported as 100%. For the same molecule, the “increase in MIC after 18 serial passages at sub-MIC concentrations” value in the data set on MRSA ATCC 33591 [5] was 8 fold.

For the molecule `Cc1onc(-c2ccccc2)c1C(=O)N[C@@H]1C(=O)N2[C@@H]1SC(C)(C)[C@@H]2C(=O)O` [oxacillin], the MIC with MSSA ATCC 29213 [2] (setting [9]) is < 0.8 µM and < 0.35 µg/mL; in the data set with MSSA ATCC 29213 [2] (setting [10]), < 0.8 μM and < 0.35 μg/mL; in the data set with MRSA ATCC 33591 [3] (setting [11]), 134 µM to 268 µM and 56.8 µg/mL to 114 µg/mL; against MRSA ATCC 33591 [3] (setting [10]), 134.1–268.3 μM and 56.8–113.6 μg/mL.

Consider `O=C(O)c1cn(C2CC2)c2cc(N3CCNCC3)c(F)cc2c1=O` [ciprofloxacin], for which the “increase in MIC after 18 serial passages at sub-MIC concentrations” value in the data set on MRSA ATCC 33591 [5] turned out to be 66 fold.

Consider `CCCCCCCCCCCCCCCC(=O)O` [palmitic acid], for which the MIC with S. aureus cells is above 50 µM.

On to Triton X-100, for which the “reduction in survival of the cells relative to untreated growth control” value in [6] came out at 52.8%.

Turning to `CC[C@H](C)[C@H](NC(=O)CN)C(=O)NCC(=O)N[C@@H](C)C(=O)N[C@H](C(=O)N[C@@H](CC(C)C)C(=O)N[C@@H](CCCCN)C(=O)N[C@H](C(=O)N[C@@H](CC(C)C)C(=O)N[C@H](C(=O)N[C@H](C(=O)NCC(=O)N[C@@H](CC(C)C)C(=O)N1CCC[C@H]1C(=O)N[C@@H](C)C(=O)N[C@@H](CC(C)C)C(=O)N[C@H](C(=O)N[C@@H](CO)C(=O)N[C@@H](Cc1c[nH]c2ccccc12)C(=O)N[C@H](C(=O)N[C@@H](CCCCN)C(=O)N[C@@H](CCCNC(=N)N)C(=O)N[C@@H](CCCCN)C(=O)N[C@@H](CCCNC(=N)N)C(=O)N[C@@H](CCC(N)=O)C(=O)N[C@@H](CCC(N)=O)C(N)=O)[C@@H](C)CC)[C@@H](C)CC)[C@@H](C)O)[C@@H](C)O)C(C)C)C(C)C` [melittin], the “HC50 (concentration that causes lysis of 50% of the RBCs)” value in [7] is at most 3.9 µM.

With gramicidin D, the “bacterial morphology and surface integrity in SEM and TEM” value in data set [8] was “presence of cell debris, dents on the surface, and loss in shape of the cells”.

For orientation: MIC means the smallest concentration in the dilution series that meets the test's criterion for growth inhibition.
